MrgX1 ag – activates human MrgX1 receptor signaling; MrgX1-HEK293 cells, Fluo-4 calcium fluorescence, agonist mode; active compounds read high; B-score at 10 µM; 0.44% of 310,000 active; AID 588627;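 active = calcium response B-score plate-corrected fluorescence ratio at least 3 library SD, with starting fluorescence B-score inside 5 SD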
Target sequence (Q96LB2 whole entry, looked up): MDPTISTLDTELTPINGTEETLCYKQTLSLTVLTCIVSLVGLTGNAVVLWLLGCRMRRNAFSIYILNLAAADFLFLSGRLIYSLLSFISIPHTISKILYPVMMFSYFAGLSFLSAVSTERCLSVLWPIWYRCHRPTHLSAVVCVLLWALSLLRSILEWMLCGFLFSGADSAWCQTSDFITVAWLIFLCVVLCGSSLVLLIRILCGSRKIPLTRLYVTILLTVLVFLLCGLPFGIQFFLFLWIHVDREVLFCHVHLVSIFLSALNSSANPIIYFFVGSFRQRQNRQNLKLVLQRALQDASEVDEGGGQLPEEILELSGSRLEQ
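Material – MrgX1-expressing HEK293 cells · Input – 15,000 cells seeded per well · Dosing – compound as first of three additions · Times – overnight seeding, then 1 h dark dye loading · Measured by – kinetic Fluo-4 NW fluorescence of intracellular calcium · Read-out – B-scored fluorescence response ratio · Benchmarks – positive and negative control wells on each plate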
RGS4 inh – inhibitors of human RGS4. P49798. HEK293 M3R/RGS4 inducible, Fluo-4 calcium flux; active compounds read high; triggered by carbachol at its EC20. B-score at 10 µM. 0.45% of 310,000 active. AID 463165;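 active = B-score, a plate-corrected calcium signal, over three deviations above library mean, with baseline fluorescence within five deviations of library mean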;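 also: RGS4 expression induced by doxycycline in cells with stable M3 receptor; B-score is computed from the integrated fluorescence ratio over baseline after carbachol; higher B-score means a larger calcium signal and so more RGS4 inhibition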
Target sequence (P49798 whole entry, looked up): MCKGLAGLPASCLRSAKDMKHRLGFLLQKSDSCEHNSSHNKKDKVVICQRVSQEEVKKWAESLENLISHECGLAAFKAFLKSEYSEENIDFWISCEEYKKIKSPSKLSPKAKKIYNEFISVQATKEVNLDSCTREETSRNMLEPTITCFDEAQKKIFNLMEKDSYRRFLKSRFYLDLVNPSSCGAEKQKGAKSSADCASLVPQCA
RGS4 pot – potentiators or activators of RGS4. HEK293 M3R/inducible RGS4, carbachol calcium flux Fluo4; active compounds read low. B-score at 10 µM. 0.92% of 310,000 active. AID 463111;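 active = B-score of the integrated calcium signal more than 4 SD below the library mean, with starting fluorescence not abnormally high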;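 also: negative B-score means reduced calcium response which marks RGS4 activation or potentiation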
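Also added: carbachol at ECmax as muscarinic agonist stimulus; Assay system: HEK293 cells with stable M3R and inducible RGS4; Timing: overnight RGS4 induction, 30 min dye load 37 °C, 20 min compound RT; Measured by: Fluo4-AM (2 µM) calcium-flux fluorescence, kinetic read.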
MrgX1 allo act – allosterically activates human MrgX1 receptor signaling. MrgX1-HEK293, Fluo-4 calcium flux, FDSS; active compounds read high. B-score at 10 µM. AID 588675. Q96LB2. 0.63% of 310,000 active;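 active = plate-corrected calcium response at least 3 library SD above typical, normal starting fluorescence, not activating the receptor alone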;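 also: compound read alongside a low EC10 to EC30 dose of BAM8-22 agonist; peak minus trough fluorescence over baseline measured at the second addition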
MrgX1 antagonist – blocks BAM8-22 activation of human MrgX1 receptor; Q96LB2; MRGX1-HEK293 calcium flux, Fluo-4, BAM8-22 antagonism; active compounds read low; B-score at 10 µM; 1.3% of 310,000 active;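 active = calcium-response B-score plate-corrected more than 3 library SD below zero, starting fluorescence within 5 deviations, no agonist response on first addition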;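 also: peak minus trough fluorescence over baseline after final BAM8-22 challenge near maximal dose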
MrgX1 PAM conf – reconfirmed allosteric activator of human MrgX1 receptor; shares compounds with MrgX1 allo act; MrgX1-HEK293, Fluo-4 calcium fluorescence, FDSS; activation (ratio percentage), % at 10 µM; 13% of 1,200 active;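 active = ratio at least 3 SD above the weak peptide control, stable starting fluorescence, no direct agonism earlier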;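 also: compound followed by low BAM8-22 agonist challenge near EC20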
HEK293 Ca flux – counter-screen for MrgX1 antagonists: effect in parental HEK293 cells; Fluo-4 calcium fluorescence, FDSS; shares compounds with MrgX1 antagonist; AID 624111; fluorescence ratio F(max-min)/F0 at 10 µM; 2% of 4,000 active;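 active = duplicate-averaged calcium fluorescence ratio at least three times the standard deviation of buffer wells, a nonspecific response in parental cells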
HEK293 Ca counter – activity in parental HEK293 cells without MrgX1. fluorescence ratio F(max-min)/F0 at 10 µM. 0.4% of 4,000 active. parental HEK293 calcium flux, Fluo-4 fluorescence ratio; active compounds read high. shares compounds with MrgX1 antagonist. AID 624114;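 active = calcium fluorescence ratio, averaged over duplicates, at least 3 SD of the buffer-well ratio, meaning a nonspecific response in receptor-free cells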;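 also: untransfected parental HEK293 lacking MrgX1 used as counterscreen for MrgX1 allosteric activators; fluorescence change taken during the second addition on a kinetic imager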
HEK293 Ca cntr2 – MrgX1 activator counter-screen hit in parental HEK293 cells; shares compounds with MrgX1 antagonist; Fluo-4 calcium fluorescence (FDSS); active compounds read high; fluorescence ratio F(max-min)/F0 at 10 µM; 8.7% of 4,000 active; AID 624115;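 active = calcium fluorescence ratio at least three times the spread of buffer wells, meaning a non-specific response in parental cells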
Active calls of the source: *; i = inactive; . = no result given; ! = a repeat was not active. Shown are actives, neighbours in structure and some others; about 3.5% of the full set was active somewhere.

SMILES	MrgX1 ag	RGS4 inh	RGS4 pot	MrgX1 allo act	MrgX1 antagonist	MrgX1 PAM conf	HEK293 Ca flux	HEK293 Ca counter	HEK293 Ca cntr2
CS(=O)(=O)n1nc(OC(=O)c2cccc3ccccc23)cc1N	i	i	i	6.5*	i	14%*	i	i	i
Oc1ccc(C2CNCCc3c2cc(O)c(O)c3Cl)cc1 (centres undefined)	i	i	i	6.7*!	i	i	i	i	i
Cn1cnc2c(NCc3ccco3)ncnc21	i	i	i	i	i	.	.	.	.
Cc1ccccc1OCC(=O)Nc1ccc2c(c1)C(=O)N(CCC(=O)O)C2=O	i	i	i	i	i	.	.	.	.
CC(=O)NC(CC(=O)N(Cc1ccccc1)c1cccc(C)c1)c1ccccc1 (centres undefined)	i	i	i	8.6*	i	i	i	i	99*
CCOC(=O)c1c(-c2ccccc2)csc1NC(=O)/C(C#N)=C/c1ccc(O)c(OC)c1	i	i	i	117*	i	i	0.049*	i	85*
O=C(Nc1cc(F)c(Br)cc1F)c1ccc(Cl)cc1	i	i	i	21*	i	10%*	i	i	i
CC(Sc1nccn1C)C(=O)c1c(N)n(C)c(=O)n(C)c1=O (centres undefined)	i	i	i	i	i	.	.	.	.
CC(=O)N(c1cccc(Br)c1)c1nc(C)cc(C)c1C#N	i	i	i	i	i	.	.	.	.
COc1cc(C(C)=O)ccc1Oc1cc(NN2CCCCC2)c([N+](=O)[O-])cc1[N+](=O)[O-]	i	i	i	i	i	.	.	.	.
O=C1CC(c2ccc3c(c2)OCO3)Sc2nc3ccccc3n21 (centres undefined)	i	i	i	7.5*	i	i	i	i	i
CCC(C)c1ccc(NC(=S)Nc2ccc(OC)cc2)cc1 (centres undefined)	i	i	i	i	i	.	.	.	.
CN(C)c1nc(N)nc(N(c2ccccc2)c2ccccc2)n1	i	i	i	7.4*	i	i	i	i	i
Cc1ccc2c(c1)N(CC(=O)N1CCCC1)C(=O)C(C)O2 (centres undefined)	i	i	i	i	i	.	.	.	.
Cc1ccc2[nH]c(=O)c(CN(CC3CCCO3)C(=O)c3cccs3)cc2c1 (centres undefined)	i	i	i	35*	i	i	i	i	i
COc1ccc(CCNc2nc(-c3cccnc3)nc3ccccc23)cc1OC	i	i	i	i	i	.	.	.	.
Cc1cc(=O)n2c3ccccc3n(C)c2n1	i	i	i	i	i	.	.	.	.
O=C(c1ccc(Cl)c(S(=O)(=O)N2CCCCC2)c1)N1CCN(c2ccccc2)CC1	i	i	i	i	i	.	.	.	.
O=C(c1ccc(COc2ccc3c(c2)CCC3)o1)N1CCN(c2ccccc2)CC1	i	i	i	7.7*	i	i	i	i	i
COC(=O)c1ccc(OCCCCN2CC(C)OC(C)C2)cc1 (centres undefined)	i	i	i	10*	i	i	i	i	i
Cc1cccc(NC(=O)C23CCC(C)(C2Br)C3(C)C)c1 (centres undefined)	i	i	i	20*	i	i	i	i	i
CC1CCCC(NS(=O)(=O)c2cc3c(cc2Cl)NC(=O)CO3)C1C (centres undefined)	i	i	i	21*	i	i	i	i	i
CCCc1ccc(OCC(=O)Nc2cc(S(=O)(=O)CC)ccc2O)cc1	i	i	i	24*	i	i	i	i	i
COc1ccc(C)cc1S(=O)(=O)N1CCN(C(=O)c2ncoc2-c2cccc(F)c2)CC1	i	i	i	i	i	.	.	.	.
CCCC(=O)Nc1nc(-c2ccc(OC)cc2)cs1	i	i	i	i	i	.	.	.	.
SMILES	MrgX1 ag	RGS4 inh	RGS4 pot	MrgX1 allo act	MrgX1 antagonist	MrgX1 PAM conf	HEK293 Ca flux	HEK293 Ca counter	HEK293 Ca cntr2
O=C(O)CCC(=O)NNC(=O)COc1cccc(Cl)c1	i	i	i	i	i	.	.	.	.
CC1(C(=O)N/N=C/c2c(F)c(F)c(F)c(F)c2F)CC1(Cl)Cl (centres undefined)	i	i	i	20*	i	i	i	i	i
Oc1ccc2ccccc2c1/C=N/Nc1ccccc1	i	i	i	i	i	.	.	.	.
O=C(NCCc1ccccc1)C(=O)NCC1OCCN1S(=O)(=O)c1cc(F)ccc1F (centres undefined)	i	i	i	i	i	.	.	.	.
O=C(O)c1c2c(nc3ccccc13)/C(=C/c1c(F)cccc1F)CCC2	i	i	i	8.2*	i	i	i	i	i
Cc1sc2nc[nH]c(=O)c2c1-c1ccc(Cl)cc1	i	i	i	i	i	.	.	.	.
COc1cc(C(=O)NCC(=O)OCc2ccccc2Cl)cc(OC)c1OC	i	i	i	i	i	.	.	.	.
Nc1nc(OCC(F)(F)F)cc(Oc2ccccc2F)n1	i	i	i	9.8*	i	i	i	i	i
COc1cccc(N2CCN(c3ccc4nnc(CCC(=O)Nc5ccccn5)n4n3)CC2)c1	i	i	i	7.5*	i	i	i	i	i
COC(=O)c1ccccc1NC(=O)COC(=O)C1CCCCC1	i	i	i	8.3*	i	i	i	i	i
O=C(Nc1nnc(-c2ccccc2Cl)o1)c1ccc(S(=O)(=O)N2CCCCCC2)cc1	i	i	i	8.6*	i	i	i	i	i
CC(C)(C)N(Cc1ccccc1)C(=O)COC(=O)CN1C(=O)NC2(CCCC2)C1=O	i	i	i	i	i	.	.	.	.
CCOc1ccc(-c2[nH]ncc2-c2ccccc2)c(O)c1	i	i	i	13*	i	17%*	i	i	i
Cc1cc(NC(=O)c2cccc(S(=O)(=O)N3CC(c4ccccc4)CC3=O)c2)no1 (centres undefined)	i	i	i	8.3*	i	i	i	i	i
Cc1cc(C)cc(N(C(=O)Cc2cccs2)C(C(=O)NC2CCCCC2)c2ccccn2)c1 (centres undefined)	i	i	i	i	i	.	.	.	.
